From ChEMBL document CHEMBL3817736, “Discovery of Bifunctional Oncogenic Target Inhibitors against Allosteric Mitogen-Activated Protein Kinase (MEK1) and Phosphatidylinositol 3-Kinase (PI3K)” (J Med Chem, 2016)
Active and inactive are the calls of the source. No cut-off for these calls is given here.

Key:
[1] = tested on: A549; assay: Inhibition of PI3K in human A549 cells assessed as inhibition of AKT phosphorylation at 1 to 25 uM incubated for 1 hr by Western blotting; format: cell-based
In short: (§1)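 Cells seeded 24 h before treatment, then exposed to compounds for 1 h; DMSO vehicle control. Lysis in NP-40 buffer (1% NP40, 150 mM NaCl, 25 mM Tris pH 8.0) with protease and phosphatase inhibitors. Protein measured by Lowry. Equal protein run on 4-12% Bis-Tris gels and blotted. Probes: pERK1/2 (Thr202/Tyr204), pAKT (S473), total ERK/AKT, β-actin; ECL detection.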

[2] = tested on: D54; assay: Cytotoxic activity against human D54 cells assessed as reduction in cell viability incubated for 48 hrs by alamar blue assay; format: functional, cell-based
In short: (§2)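 Cells grown in RPMI with 10% heat-inactivated FBS and 1% penicillin/streptomycin/glutamine at 37 °C, 5% CO2. Compounds made as 10 mM DMSO stocks, serially diluted in RPMI. Controls received media with 1% DMSO. Viability read by AlamarBlue fluorescence 48 h after dosing. Combination treatments used co-administered single agents.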

[3] = tested on: D54; assay: Inhibition of PI3K in human D54 cells assessed as inhibition of AKT phosphorylation at 1 to 25 uM incubated for 1 hr by Western blotting; format: cell-based; in short: as §1
[4] = biological target: T1, Dual specificity mitogen-activated protein kinase kinase 1 (Homo sapiens, UniProt Q02750); assay: Inhibition of MEK1 in human A549 cells assessed as inhibition of ERK1/2 phosphorylation at 1 to 25 uM incubated for 1 hr by Western blotting; format: cell-based; in short: as §1
[5] = tested on: A549; assay: Cytotoxic activity against human A549 cells assessed as reduction in cell viability incubated for 48 hrs by alamar blue assay; format: functional, cell-based; in short: as §2
[6] = biological target: T1, Dual specificity mitogen-activated protein kinase kinase 1; assay: Inhibition of MEK1 in human D54 cells assessed as inhibition of ERK1/2 phosphorylation at 1 to 25 uM incubated for 1 hr by Western blotting; format: cell-based; in short: as §1
[7] = biological target: Dual specificity mitogen-activated protein kinase kinase 1 (Mus musculus, UniProt P31938); assay: Inhibition of MEK1 in mouse C26 cells assessed as inhibition of ERK1/2 phosphorylation incubated for 1 hr by Western blotting; format: cell-based
[8] = tested on: D54; assay: Cytotoxic activity against human D54 cells assessed as reduction in cell viability incubated for 48 hrs in presence of ZSTK474 by alamar blue assay; format: functional, cell-based; in short: as §2
[9] = tested on: D54; assay: Cytotoxic activity against human D54 cells assessed as reduction in cell viability incubated for 48 hrs in presence of PD0325901 by alamar blue assay; format: functional, cell-based; in short: as §2
[10] = Inhibition of PI3K (unknown origin) assessed as reduction in lipid kinase activity by fluorescence-based Adapta TR-FRET assay; design: species or system Homo sapiens
[11] = tested on: Mus musculus; assay: In-vivo inhibition of MEK1 in human D54 cells xenografted nude Foxn1nu mouse assessed as reduction in tumor ERK1/2 phosphorylation at 375 mg/kg, po dosed 2 hrs before mouse sacrifice by Western blot method; format: functional
In short: (§3)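 Five-week-old athymic nude Foxn1nu mice given s.c. flank injections of 1×10^6 cells in 50% RPMI/50% Matrigel (n=2 per tumor type). At about 150 mm³ tumor volume, mice were fasted 4 h, then dosed by oral gavage with 375 mg/kg in DMSO:HPBCD (3:2) or vehicle. Sacrifice at 2 h. Excised tumors analysed by western blot for pERK1/2 and pAKT.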

[12] = biological target: T1, Dual specificity mitogen-activated protein kinase kinase 1; assay: Inhibition of purified MEK1 (unknown origin) assessed as reduction in phosphorylation of inactive Erk2 incubated for 30 mins by Kinase-Glo luminescent kinase assay
[13] = tested on: Mus musculus; assay: In-vivo inhibition of PI3K in human D54 cells xenografted nude Foxn1nu mouse assessed as reduction in tumor AKT phosphorylation at 375 mg/kg, po dosed 2 hrs before mouse sacrifice by Western blot method; format: functional; in short: as §3
[14] = tested on: Mus musculus; assay: In-vivo inhibition of PI3K in human A549 cells xenografted nude Foxn1nu mouse assessed as reduction in tumor AKT phosphorylation dosed through oral gavage 2 hrs before mouse sacrifice by Western blot method; format: functional, organism-based; in short: as §3
[15] = tested on: Mus musculus; assay: In-vivo inhibition of MEK1 in human A549 cells xenografted nude Foxn1nu mouse assessed as reduction in tumor ERK1/2 phosphorylation dosed through oral gavage 2 hrs before mouse sacrifice by Western blot method; format: functional, organism-based; in short: as §3
[16] = tested on: Mus musculus; assay: In-vivo inhibition of PI3K in human D54 cells xenografted nude Foxn1nu mouse assessed as reduction in tumor AKT phosphorylation dosed through oral gavage 2 hrs before mouse sacrifice by Western blot method; format: functional, organism-based; in short: as §3
[17] = tested on: Mus musculus; assay: In-vivo inhibition of MEK1 in human D54 cells xenografted nude Foxn1nu mouse assessed as reduction in tumor ERK1/2 phosphorylation dosed through oral gavage 2 hrs before mouse sacrifice by Western blot method; format: functional, organism-based; in short: as §3

T1 sequence (Q02750 whole entry): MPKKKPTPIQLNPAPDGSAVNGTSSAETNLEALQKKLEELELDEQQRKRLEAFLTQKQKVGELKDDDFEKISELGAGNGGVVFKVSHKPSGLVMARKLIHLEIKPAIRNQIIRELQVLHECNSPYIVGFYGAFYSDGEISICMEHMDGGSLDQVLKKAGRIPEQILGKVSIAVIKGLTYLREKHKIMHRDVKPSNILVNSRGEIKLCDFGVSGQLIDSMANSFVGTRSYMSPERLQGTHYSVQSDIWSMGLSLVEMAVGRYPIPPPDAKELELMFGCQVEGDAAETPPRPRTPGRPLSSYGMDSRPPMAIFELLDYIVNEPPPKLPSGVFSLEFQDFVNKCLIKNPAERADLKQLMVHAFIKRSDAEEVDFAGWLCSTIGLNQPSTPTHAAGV
Dual specificity mitogen-activated protein kinase kinase 1 (Mus musculus, UniProt P31938), sequence (P31938 whole entry): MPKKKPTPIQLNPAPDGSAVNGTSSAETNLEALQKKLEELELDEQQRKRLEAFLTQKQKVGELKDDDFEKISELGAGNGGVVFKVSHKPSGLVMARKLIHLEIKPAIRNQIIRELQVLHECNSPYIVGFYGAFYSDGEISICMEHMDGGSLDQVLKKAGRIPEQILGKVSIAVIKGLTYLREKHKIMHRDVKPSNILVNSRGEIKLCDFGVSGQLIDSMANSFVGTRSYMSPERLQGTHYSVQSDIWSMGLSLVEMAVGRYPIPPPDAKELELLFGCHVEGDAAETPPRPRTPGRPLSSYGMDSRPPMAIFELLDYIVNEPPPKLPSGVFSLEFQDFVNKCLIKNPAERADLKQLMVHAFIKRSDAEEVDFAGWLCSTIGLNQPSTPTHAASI

inhibition [4] | inhibition [6] | SMILES | inhibition [1] | inhibition [2] | inhibition [3] | inhibition [5] | also measured
Active | Active | O=C(CNCCONC(=O)c1ccc(F)c(F)c1Nc1ccc(I)cc1F)NCCCCCC(=O)N1CCN(c2nc(N3CCOCC3)nc(-n3c(C(F)F)nc4ccccc43)n2)CC1 | Active | Dose-dependent effect | Active | Dose-dependent effect | 
 |  | CNCCONC(=O)c1ccc(F)c(F)c1Nc1ccc(I)cc1F |  |  |  |  | IC50 [7]: 20 nM
 |  | O=C(NOC[C@H](O)CO)c1ccc(F)c(F)c1Nc1ccc(I)cc1F |  | Dose-dependent effect |  | Dose-dependent effect | Activity [8]: Active
 |  | FC(F)c1nc2ccccc2n1-c1nc(N2CCOCC2)nc(N2CCOCC2)n1 |  | Dose-dependent effect |  | Dose-dependent effect | Activity [9]: Active
Active | Active | O=C(NOCCNCCCCS(=O)(=O)N1CCN(c2nc(N3CCOCC3)nc(-n3c(C(F)F)nc4ccccc43)n2)CC1)c1ccc(F)c(F)c1Nc1ccc(I)cc1F |  | Dose-dependent effect |  | Dose-dependent effect | IC50 [10]: 285 nM
Active | Active | O=C(NOCCNCCCCCC(=O)N1CCN(c2nc(N3CCOCC3)nc(-n3c(C(F)F)nc4ccccc43)n2)CC1)c1ccc(F)c(F)c1Nc1ccc(I)cc1F | Active | Dose-dependent effect | Active | Dose-dependent effect | inhibition [14]: Active; inhibition [15]: Active; inhibition [16]: Active; inhibition [17]: Active

SMILES | inhibition [4] | inhibition [6] | inhibition [1] | inhibition [2] | inhibition [3] | inhibition [5] | also measured
O=C(NOCCOCCOCCOCCN1CCN(c2nc(N3CCOCC3)nc(-n3c(C(F)F)nc4ccccc43)n2)CC1)c1ccc(F)c(F)c1Nc1ccc(I)cc1F | Active | Active | Active | Dose-dependent effect | Active | Dose-dependent effect | inhibition in vivo at 375 mg/kg [11]: 95%; IC50 [12]: 0.015 nM; IC50 [10]: 191 nM; inhibition in vivo at 375 mg/kg [13]: 67%
